From the EternaBench riboswitch data

System: MS2 coat protein
Assay: apparent Kd, MS2 coat protein; higher = weaker binding; RNA-MaP array
How it was run: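 In Tris-HCl pH 7.5 buffer with KCl, MgCl2, BSA, DTT, tRNA and Tween20, with or without input ligand, fluorescently labeled MS2 coat protein at 1.5 nM to 3 μM was incubated at room temperature with designed RNAs. The RNAs had been transcribed on an Illumina sequencing chip from sequenced DNA templates, and incubation ran 0.8–1.5 h at the lowest to 10–20 min at the highest concentrations. Apparent Kd is the median of binding-curve fits for individual clusters. Designs measured on fewer than 10 clusters were excluded.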

[1] = designed as: ON switch for flavin mononucleotide, no ligand
[2] = ligand present: flavin mononucleotide, designed as: ON switch for flavin mononucleotide
[3] = designed as: OFF switch for flavin mononucleotide, no ligand
[4] = ligand present: flavin mononucleotide, designed as: OFF switch for flavin mononucleotide
[5] = designed as: OFF switch for theophylline, no ligand
[6] = ligand present: theophylline, designed as: OFF switch for theophylline
[7] = designed as: ON switch for tryptophan, no ligand
[8] = ligand present: tryptophan, designed as: ON switch for tryptophan

Row | Sequence | apparent Kd [1] [nM] | apparent Kd [2] [nM] | apparent Kd [3] [nM] | apparent Kd [4] [nM] | other results
1 | AACUUUCCCUAGAAGGUCGUGUUACAACAUGAGGAUCACCCAUGUCGCCCUAGGGCUGCUGCCGCGAAGGAUAUAGGUCCGGAG | 5.77 | 5.32 | – | – | –
2 | CGCAGGGCCCAGAAGGGCAUAAUGUUAGACUACAUGAGGAUCACCCAUGUGCCACGAGAGGUUGUGCAGGAUAUGGAUCUAUUG | 56.7 | 23.9 | – | – | –
3 | CAAUCUACCACCGGCCUACUGUACACUCGCCGAGGACCGGUACGGCCGCCACUCGACGUUCGACAUGAGGAUCACCCAUGUGGGU | – | – | – | – | apparent Kd (designed as: OFF switch for tryptophan, no ligand): 168 nM; apparent Kd (ligand present: tryptophan, designed as: OFF switch for tryptophan): 334 nM
4 | UGACGUGGUAAGAAGGCAAGAGCAGGGCAGGAUUGAGGAUAUUACGGACAGACAUGAGGAUCACCCAUGUAGAGCCAUAACCGG | 8.55 | 7.89 | – | – | –
5 | UACAAGUACUAGAAGGAUCGAACCGAAGGUGUGAUAGGAUAUAGAGACAUGAGGAUCACCCAUGUAGGAGUGCAGUCAUACAUU | – | – | 27.9 | 23.4 | –
6 | UACAUGAGGAUCACCCAUGUGGUCAGGUUAUCCCGGACGGGAAGAAGGAUAAGAGAGUAACAUUUAUAGGAUAUUCGCCUCAUU | 57.8 | 48.9 | – | – | –
7 | GACGUCGCCUUAGGAUAUGCCCAUUACAUGAGGAUCACCCAUGUUUCUUAAAGAGGAUCCGCAUGGCAGAAGGAAGGUCUCCAC | – | – | 25.4 | 59.4 | –
8 | AGCGUGUAAGGAUAUUGAUCUCCACUUCUGUAGGUCGGUGACAAGAAGGUACAUGAGGAUCACCCAUGUCCAUG | – | – | 19.8 | 21.7 | –
9 | AGAACCAUAGUAGGAUAUGAGACGUUAUUGGUAACAGAAGGACUAGCUGUAACAUGAGGAUCACCCAUGUGGGCCGGACAGAGG | 14.1 | 11.5 | – | – | –
10 | AAAUGGAUCGAAGGAUAUCCCCAGACAUGAGGAUCACCCAUGUGAGGGUACAGUUAUUGUUAUCAGGAGAAGGUCGCAUUCAAA | – | – | 10.3 | 9.5 | –
11 | UGAGCAUCCCAGAAGGAUAUAUGGUCGUAAACAUGAGGAUCACCCAUGUUCCAUUUAGGACUCAAAUAGAAGGUCUCGGGCCAGAC | 13.6 | 11.7 | – | – | –
12 | AAUAAACAGUAGAAGGCUGAUACCUACAAAAGUCGAAGACAUGAGGAUCACCCAUGUCAGUCAUCAGAGGAUAUACGUGAAUCG | 12.3 | 7.49 | – | – | –
13 | AGAUCGCUGACCGCGGGAGAUGCGCAGGAUACCAGCCUAAUGUCCGGCCCUUGGCAGCCUGUAACAUGAGGAUCACCCAUGUGAA | – | – | – | – | apparent Kd [5]: 17.1 nM; apparent Kd [6]: 31 nM
14 | GCCAUGUAAGGAUAUCUUAACUUGCAUCACGCGCGGAAUGGAGAGAAGGUACAUGAGGAUCACCCAUGUGAAAA | – | – | 19.8 | 28 | –
15 | GUGACUAGCGUAAGGAUAUUCACGAGCGGCGGCUUGAAGAAGGUACAUGAGGAUCACCCAUGUAGGGUAAUCAA | – | – | 41.6 | 44.3 | –
16 | GACAGCGAAGGAUAUACAUGAGGAUCACCCAUGUCUCACUAACGUAGCCGCGGGUAAUGUAGAAGGUCGCGAUG | – | – | 191 | 65.4 | –
17 | GGUGGGUCAGGAUAUCCCACACAAUUGCGAACGCGAUGCAGGGAGAAGGGACAUGAGGAUCACCCAUGUGGGAC | – | – | 54.4 | 64.9 | –
18 | GACUGGAGGAGAGGAUAUGCAAAGACUCUAUUCGCAGAAGGCUCGUGCGGUCAACAUGAGGAUCACCCAUGUCUGGCGACAUGC | – | – | 6.26 | 8.62 | –
19 | AGAUCUAACGCAGGAUAUAGUGCGGGAAAACCUAAACAUGAGGAUCACCCAUGUCUGCUACAAAGCUAGAAGGGCGUUCGGGAA | 46.4 | 23.8 | – | – | –
20 | UCGGUACAUGAGGAUCACCCAUGUCGUCACAGAGCAGGAUAUUCAGGCUUCAGAGGUCGCGAAGAAGGGCUGGUGC | 11.9 | 9.02 | – | – | –
21 | AAUAUUAUGUCGGCCGCCACUUCCCACAAGAGGUGCCUGCACCCACAUGAGGAUCACCCAUGUCGAAGGACCGGGACGCUCAAUU | – | – | – | – | apparent Kd [7]: 16.8 nM; apparent Kd [8]: 15.6 nM

Row | Sequence | apparent Kd [1] [nM] | apparent Kd [2] [nM] | apparent Kd [3] [nM] | apparent Kd [4] [nM] | other results
22 | AGCAUGACAGCAGGAUAUGCGAACAGAAAUAGUGCAGAAGGGCUUUACACAUGAGGAUCACCCAUGUCCGCAAGGAUGCGUAUG | 41.1 | 19.4 | – | – | –
23 | GCUAGUAGAGAGAAGGAGCUUGAAUAUUUAGCGCUAGGAUAUCUUCGGUAGCCGUAGAGCAUACAUGAGGAUCACCCAUGUCCG | 52.7 | 27.8 | – | – | –
24 | UAAUCAGUGAUAGGAUAUCGUAGCUCAGAUAGGCGAGAAGGAUCUGACUCCACAUGAGGAUCACCCAUGUUGUACAUACAGGAC | 19.5 | 17.1 | – | – | –
25 | UCUCGGUAAGGAUAUAAAGCGACUCACAUGAGGAUCACCCAUGUUGUCGUCGUGGGCACAUUAGAAGGUACCAUUC | – | – | 7.06 | 6.3 | –
26 | GAUUUACAUGAGGAUCACCCAUGUGAGGAUAUGCCGUACAUCGCGCUCUGAGCUAGUUGCAGAAGGCACAUGAU | – | – | 18.9 | 18.3 | –
27 | UCAUUGUGAGGAUAUUGAUAGCGGACCUUGAUUCUGUACAACAAGAAGGCACAUGAGGAUCACCCAUGUCAUCA | – | – | 16.4 | 58.4 | –
28 | CCACAGACAUGAGGAUCACCCAUGUAGUUGGGCGUGUCAUCUCAGGAUAUGGCAACGCUUAUGAGCCAGAAGGGAGAAGGUUAU | – | – | 13.4 | 12.8 | –
29 | GCGGACGAUGAGAAGGUAGUAAGGUAGGACAUGAGGAUCACCCAUGUAUGAACUAUCCCAACAACUAAGGAUAUCAGCAACCCU | – | – | 7.34 | 5.77 | –
30 | AUUGCCCAAGGAUAUCUAUUUAGAAACAUGAGGAUCACCCAUGUCAUAAUGUUAGGCUCAAGAGAAGGUGGAAGCU | – | – | 8.33 | 8.37 | –
31 | UCGAACUAACAAGGAUAUACGCGGGUCGAAACGGUAGAAGGUGUCAACGGUAUCUCACAUGAGGAUCACCCAUGUCGGCAGGGA | – | – | 135 | 103 | –
32 | AAACAUGAGGAUCACCCAUGUAGAAUAAUCAGACGUUUGAACAGAAGGUGAAAACAAAUAAAACUCAAGGAUAUGUAACUAAAA | 65.6 | 52.5 | – | – | –
33 | GAGCUAUCAGGAUAUACAUGAGGAUCACCCAUGUUUUUUGGAAUCAAGAGGAAUCAAUGUAGAAGGGAUCUCGA | – | – | 21.8 | 28.2 | –
34 | AAAAGAGAAGGAUAUACAGGAAAAGAAAAGAUAUUUCAAUAACAUGAGGAUCACCCAUGUAGAAGGACUAAUAG | – | – | 11.8 | 9.74 | –
35 | AUGAAGCUAAGAGAUACCAGUGACCACAGAUACAUGAGGAUCACCCAUGUCUCAAAUUGUCACCCUUGGCAGCUCACUAUCGAAG | – | – | – | – | apparent Kd (designed as: ON switch for theophylline, no ligand): 10.2 nM; apparent Kd (ligand present: theophylline, designed as: ON switch for theophylline): 9.26 nM
36 | UGCCAACAUGAGGAUCACCCAUGUCAGGAUAUCCGGGAGCACUUCAGUAGAAUCCGCUGGAGAAGGGACAUAGG | – | – | 24.3 | 21.7 | –
37 | AGGCUAUGUGAGAAGGCCGAAUGCCUAUAGUGCGGAGGAUAUCAAUCAACAUGAGGAUCACCCAUGUAGCAAAUCGUAGUUCUC | 84.3 | 60.1 | – | – | –
38 | UGCGAUGAACCUGAUACCAGAUGUAUUUGCUCCUCGGACAACAUGAGGAUCACCCAUGUCAUCCCUUGGCAGCAGGAGCGAAAGC | – | – | – | – | apparent Kd [5]: 11.9 nM; apparent Kd [6]: 44.1 nM
39 | ACUCCGUCGUAGAAGGGAAAAUGCUUGGCGUCUCUCGGGUACAUGAGGAUCACCCAUGUUACGGUUCAGGAUAUACAGACUGCU | – | – | 10.5 | 10.6 | –
40 | GUUGUCAUCCAAGGAUAUUGUAAAAGGAGUGGGCAAGAAGGUGGAGAGCAUUGAUGAAGGUACACAUGAGGAUCACCCAUGUUC | 33.6 | 14.8 | – | – | –
41 | UCUCACAUGAGGAUCACCCAUGUUAAGGCCCGAGGACCGGUACGGCCGCCACUCGUUGGAAGCCGGUAACGUACGAAUCUUCCGU | – | – | – | – | apparent Kd [7]: 17.9 nM; apparent Kd [8]: 24 nM
